What was measured:
Histamine H3 receptor [1] = molecular target: T1, Histamine H3 receptor (Rattus norvegicus, UniProt Q9QYN8); test: (§1) In vitro antagonistic activity tested against Histamine H3 receptor on synaptosomes from rat cerebral cortex; format: functional, subcellular, Brain
In short: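 Preloaded 30 min with L-[3H]histidine (0.4 µM) at 37 °C in modified Krebs-Ringer. Washed, resuspended in 2 mM K+ medium, then depolarized 2 min with 2 or 30 mM K+ (final). […] Stopped by rapid centrifugation; liquid scintillation. Ki by Cheng-Prusoff; mean ± SEM, ≥3 determinations.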

Histamine H3 receptor [2] = molecular target: T1, Histamine H3 receptor; test: Binding affinity towards Histamine H3 receptor on synaptosomes from rat cerebral cortex; format: subcellular, Brain
In short: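 Rat cerebral cortex homogenized in ice-cold 50 mM Na2HPO4/KH2PO4, pH 7.5, then washed membranes after two differential centrifugations. Incubated 60 min at 25 °C with [3H]-(R)-α-methylhistamine and drugs at various concentrations. Stopped by ice-cold dilution, vacuum-filtered through glass-fibre filters, scintillation counted. Nonspecific binding defined with 3 µM thioperamide.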

[3] = molecular target: Histamine H2 receptor (Cavia porcellus) (UniProt P47747); test: […] activity tested against histamine H2 receptor on guinea pig atrium; format: functional, tissue-based; conditions: Cardiac atrium
In short: (§2)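 Isolated, spontaneously beating guinea pig right atrium, standard functional H2 method. Each test run at least in triplicate.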

[4] = molecular target: Histamine H3 receptor (Mus musculus) (UniProt P58406); test: In vivo antagonistic activity was tested against histamine H3 receptor after oral administration to mouse; format: functional, organism-based
In short: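 Swiss mice dosed perorally. Read-out was the increase in brain Nτ-methylhistamine levels.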

[5] = molecular target: Histamine H1 receptor (Cavia porcellus) (UniProt P31389); test: […] activity tested against histamine H1 receptor on guinea pig ileum; format: functional, tissue-based
In short: (§3)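 Isolated guinea pig ileum, standard functional H1 method. Each test run at least in triplicate.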

Histamine H3 receptor [6] = molecular target: T1, Histamine H3 receptor; test: as §1; format: functional, subcellular, Brain; remark: listed apart in the source
In short: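 Rat cerebral cortex synaptosomes preincubated 30 min at 37 °C with L-[3H]histidine (0.4 µM) in modified Krebs-Ringer, washed, resuspended in 2 mM K+ medium. […] Ki via Cheng-Prusoff; mean ± SEM, at least three determinations.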

[7] = molecular target: Histamine H1 receptor (Cavia porcellus) (UniProt P31389); test: […] activity against histamine H1 receptor on guinea pig ileum; format: functional, tissue-based; in short: as §3
[8] = molecular target: Histamine H2 receptor (Cavia porcellus) (UniProt P47747); test: […] activity against histamine H2 receptor on guinea pig atrium; format: functional, tissue-based; conditions: Cardiac atrium; in short: as §2
Histamine H3 receptor [9] = molecular target: T1, Histamine H3 receptor; test: In vitro antagonistic activity against histamine H3 receptor on rat cerebral cortex; format: functional, tissue-based
In short: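 Synaptosomes were preloaded 30 min with L-[3H]histidine (0.4 µM) at 37 °C in modified Krebs-Ringer, then washed and resuspended in 2 mM K+ medium. […] The reaction was stopped by centrifugation and read by scintillation. Ki by Cheng-Prusoff, mean ± SEM, n≥3.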

Chain of Histamine H2 receptor (Cavia porcellus) (P47747 whole entry): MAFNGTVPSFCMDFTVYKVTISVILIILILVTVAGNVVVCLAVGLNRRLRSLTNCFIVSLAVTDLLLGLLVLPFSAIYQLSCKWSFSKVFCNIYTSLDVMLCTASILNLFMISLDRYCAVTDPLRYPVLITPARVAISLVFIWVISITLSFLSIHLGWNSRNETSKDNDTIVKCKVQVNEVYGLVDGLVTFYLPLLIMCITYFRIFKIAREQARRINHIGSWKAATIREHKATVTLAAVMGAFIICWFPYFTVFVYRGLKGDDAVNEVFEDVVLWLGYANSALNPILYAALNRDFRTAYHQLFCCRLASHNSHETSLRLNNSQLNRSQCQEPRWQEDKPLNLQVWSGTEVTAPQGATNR
Chain of Histamine H1 receptor (Cavia porcellus) (P31389 whole entry): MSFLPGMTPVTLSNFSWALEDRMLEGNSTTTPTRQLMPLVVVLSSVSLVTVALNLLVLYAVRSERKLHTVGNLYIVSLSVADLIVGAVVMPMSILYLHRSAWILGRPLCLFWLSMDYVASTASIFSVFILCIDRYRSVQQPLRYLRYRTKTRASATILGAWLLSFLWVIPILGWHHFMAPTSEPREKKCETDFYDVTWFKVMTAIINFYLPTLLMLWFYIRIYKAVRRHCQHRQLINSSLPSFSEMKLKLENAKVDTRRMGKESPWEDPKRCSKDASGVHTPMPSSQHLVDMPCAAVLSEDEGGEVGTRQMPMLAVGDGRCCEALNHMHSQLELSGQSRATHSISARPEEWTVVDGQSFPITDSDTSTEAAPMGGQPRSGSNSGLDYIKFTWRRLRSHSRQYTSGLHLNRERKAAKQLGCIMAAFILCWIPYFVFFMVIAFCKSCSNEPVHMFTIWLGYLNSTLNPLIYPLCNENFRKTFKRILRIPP
Chain of Histamine H3 receptor (Mus musculus) (P58406 whole entry): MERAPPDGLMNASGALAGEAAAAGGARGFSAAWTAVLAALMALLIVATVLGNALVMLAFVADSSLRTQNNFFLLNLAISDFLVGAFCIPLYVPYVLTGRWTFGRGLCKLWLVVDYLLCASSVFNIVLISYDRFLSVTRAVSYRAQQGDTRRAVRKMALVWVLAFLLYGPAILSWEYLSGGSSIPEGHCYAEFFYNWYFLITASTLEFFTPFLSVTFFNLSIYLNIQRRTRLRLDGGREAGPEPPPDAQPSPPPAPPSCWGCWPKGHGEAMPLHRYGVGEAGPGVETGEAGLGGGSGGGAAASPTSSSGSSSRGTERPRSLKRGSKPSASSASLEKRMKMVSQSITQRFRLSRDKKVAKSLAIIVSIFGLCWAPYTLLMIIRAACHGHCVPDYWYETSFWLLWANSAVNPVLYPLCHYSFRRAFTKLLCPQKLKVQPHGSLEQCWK
T1 sequence (Q9QYN8 whole entry): as the sequence (P58406 whole entry) above, with A15T, T286A, G290A, H387R, V389I counted along it

Row | Structure (SMILES) | Ki (Histamine H3 receptor [1]) | Ki (Histamine H3 receptor [2]) | -Log KB [3] | -Log KB [5] | further results
1 | O=C(Nc1cccc(I)c1)OCCCc1cnc[nH]1 | 16 nM | 7.94 nM | – | – | –
2 | Ic1cccc(COCCCc2c[nH]cn2)c1 | 7 nM | 1.26 nM | 5.8 | 5.8 | ED50 [4]: > 10 mg/kg
3 | OCCCc1c[nH]cn1 | – | 631 nM | – | – | ED50 [4]: > 10 mg/kg; Ki (Histamine H3 receptor [6]): 398 nM
4 | O=C(Cc1ccc(I)cc1)OCCCc1c[nH]cn1 | – | – | 3.6 | 4.5 | –
5 | Cc1[nH]cnc1CSCCNC(=N)NCCCc1c[nH]cn1 [IMPROMIDINE] | – | – | – | – | Kb [7]: > 10000 nM; Kb [8]: 0.501 µM; Ki (Histamine H3 receptor [6]): 63.1 nM
6 | Ic1cccc(OCCCc2cnc[nH]2)c1 | 17 nM | 2.51 nM | – | – | –
7 | O=C(Nc1ccccc1I)OCCCc1c[nH]cn1 | – | – | 4.6 | 4.8 | –
8 | Cc1ccc(C(=O)OCCCc2c[nH]cn2)cc1I | – | – | 4.2 | 4.9 | –
9 | O=C(Cc1ccc(I)cc1)OCCCc1cnc[nH]1 | 14 nM | 12.6 nM | – | – | –
10 | Cc1ccc(C(=O)OCCCc2cnc[nH]2)cc1I | 30 nM | 5.01 nM | – | – | –
11 | Nc1c(I)cc(C(=O)OCCCc2cnc[nH]2)cc1I | 146 nM | 31.6 nM | – | – | –
12 | O=C(Nc1ccc(I)cc1)OCCCc1cnc[nH]1 | 11 nM | 7.94 nM | – | – | Ki (Histamine H3 receptor [6]): 10 nM
13 | O=C(OCCCc1cnc[nH]1)c1ccc(I)cc1 | 20 nM | 7.94 nM | – | – | –
14 | O=C(Nc1ccc(I)cc1)OCCCc1c[nH]cn1 | – | – | 5.3 | 4.4 | ED50 [4]: > 10 mg/kg
15 | O=C(CCCc1ccc(I)cc1)OCCCc1cnc[nH]1 | 41 nM | 31.6 nM | – | – | –
16 | O=C(OCCCc1c[nH]cn1)c1cccc(I)c1 | 25 nM | 3.98 nM | 3.8 | 4.8 | –
17 | Brc1ccc(COCCCc2c[nH]cn2)cc1 | 14 nM | 1.26 nM | – | – | Kb [7]: 1260 nM; Kb [8]: 12.6 µM; ED50 [4]: > 10 mg/kg

Row | Structure (SMILES) | Ki (Histamine H3 receptor [1]) | Ki (Histamine H3 receptor [2]) | -Log KB [3] | -Log KB [5] | further results
18 | Ic1ccc(OCCCc2cnc[nH]2)cc1 | 22 nM | 3.16 nM | – | – | –
19 | O=C(Nc1cccc(I)c1)OCCCc1c[nH]cn1 | – | – | 5.3 | 5.1 | –
20 | S=C(NC1CCCCC1)N1CCC(c2cnc[nH]2)CC1 [THIOPERAMIDE] | – | – | – | – | Kb [8]: > 10 µM; Ki (Histamine H3 receptor [9]): 2 nM; Ki (Histamine H3 receptor [6]): 3.98 nM
21 | COc1ccc(CCC(=O)OCCCc2cnc[nH]2)cc1I | 232 nM | 200 nM | – | – | –
22 | Ic1ccc(CCCOCCCc2c[nH]cn2)cc1 | 35 nM | 7.94 nM | 5.1 | 5.2 | –
23 | Nc1c(I)cc(C(=O)OCCCc2c[nH]cn2)cc1I | – | – | 4.6 | 5.9 | –
24 | Ic1cccc(OCCCc2c[nH]cn2)c1 | – | – | 5.6 | 6.2 | –
25 | O=C(CCCc1ccc(I)cc1)OCCCc1c[nH]cn1 | – | – | 4 | 4.8 | –
26 | O=C(OCCCc1cnc[nH]1)c1ccccc1I | 39 nM | 20 nM | – | – | –
27 | O=C(Nc1ccccc1I)OCCCc1cnc[nH]1 | 25 nM | 25.1 nM | – | – | –
28 | COc1ccc(CCC(=O)OCCCc2c[nH]cn2)cc1I | – | – | 4.5 | < 4 | –
29 | O=C(CCc1ccc(I)cc1)OCCCc1c[nH]cn1 | 47 nM | 79.4 nM | 3.6 | 4.8 | –
30 | Ic1ccc(OCCCc2c[nH]cn2)cc1 | – | – | 5.2 | 6.2 | –
31 | O=C(OCCCc1c[nH]cn1)c1ccc(I)cc1 | – | – | 4.5 | 4.2 | –
32 | Ic1ccc(COCCCc2c[nH]cn2)cc1 [IODOPROXYFAN] | 5 nM | 1 nM | 5.2 | 5.8 | ED50 [4]: > 10 mg/kg
33 | O=C(NCc1ccc(I)cc1)OCCCc1c[nH]cn1 | 12 nM | 12.6 nM | 4.5 | 5.1 | –
34 | O=C(OCCCc1c[nH]cn1)c1ccccc1I | – | – | 4.6 | 5.9 | –

From ChEMBL document CHEMBL1129520 (J Med Chem, 1996)
